Measurements taken from ChEMBL document CHEMBL5678818, “Discovery of potent SOS1 inhibitors that block RAS activation via disruption of the RAS-SOS1 interaction” (Proc Natl Acad Sci U S A, 2019).
Calls of active or inactive are those of the source. The calls are words filed in the database; no cut-off is given here.

Tests used:
[1] = biological target: T1, Son of sevenless homolog 1 (Homo sapiens) (UniProt Q07889); experiment: Inhibition of SOS1 in human Calu-1 cells assessed as pERK level incubated for 24 hrs by HTRF analysis relative to control; assay type: cell-based; parameters: scale not given: the % may be the effect or the level left
T1 sequence (whole entry): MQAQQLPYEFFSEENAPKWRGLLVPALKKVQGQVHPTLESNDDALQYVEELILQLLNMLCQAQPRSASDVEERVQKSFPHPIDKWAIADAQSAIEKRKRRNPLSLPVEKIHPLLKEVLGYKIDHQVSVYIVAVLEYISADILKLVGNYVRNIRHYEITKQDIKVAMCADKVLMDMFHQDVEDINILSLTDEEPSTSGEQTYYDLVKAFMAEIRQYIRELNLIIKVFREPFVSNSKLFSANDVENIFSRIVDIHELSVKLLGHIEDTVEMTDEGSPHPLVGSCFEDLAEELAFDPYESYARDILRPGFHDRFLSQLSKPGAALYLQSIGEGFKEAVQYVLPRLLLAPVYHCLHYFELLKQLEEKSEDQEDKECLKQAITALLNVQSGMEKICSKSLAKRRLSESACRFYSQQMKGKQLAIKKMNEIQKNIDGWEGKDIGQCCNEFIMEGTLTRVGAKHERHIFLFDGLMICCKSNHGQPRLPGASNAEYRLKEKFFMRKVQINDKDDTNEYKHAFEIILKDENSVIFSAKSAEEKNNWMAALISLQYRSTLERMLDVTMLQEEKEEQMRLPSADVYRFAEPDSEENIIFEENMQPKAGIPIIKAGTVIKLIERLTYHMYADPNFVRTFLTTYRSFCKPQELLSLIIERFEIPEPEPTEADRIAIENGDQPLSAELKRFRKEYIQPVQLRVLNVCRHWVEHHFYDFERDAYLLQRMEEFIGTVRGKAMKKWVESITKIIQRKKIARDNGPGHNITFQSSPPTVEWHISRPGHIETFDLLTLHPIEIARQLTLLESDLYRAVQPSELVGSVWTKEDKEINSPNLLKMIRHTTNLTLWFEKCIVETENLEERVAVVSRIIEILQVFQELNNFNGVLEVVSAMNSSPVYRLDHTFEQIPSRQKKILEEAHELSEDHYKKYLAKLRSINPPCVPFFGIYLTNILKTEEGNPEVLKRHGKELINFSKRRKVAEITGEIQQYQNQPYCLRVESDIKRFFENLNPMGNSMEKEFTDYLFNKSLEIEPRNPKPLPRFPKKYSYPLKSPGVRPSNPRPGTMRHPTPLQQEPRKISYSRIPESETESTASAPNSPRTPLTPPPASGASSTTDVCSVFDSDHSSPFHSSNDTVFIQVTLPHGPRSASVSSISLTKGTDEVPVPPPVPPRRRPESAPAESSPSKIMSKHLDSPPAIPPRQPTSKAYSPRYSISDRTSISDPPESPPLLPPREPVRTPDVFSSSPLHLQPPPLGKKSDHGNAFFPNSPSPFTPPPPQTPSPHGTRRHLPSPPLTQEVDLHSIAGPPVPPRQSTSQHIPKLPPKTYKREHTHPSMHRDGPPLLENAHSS

Homo sapiens [2] = species: Homo sapiens; experiment: (§1) Stabilization of N-terminal His10-tagged recombinant human KRAS G12C/C118S mutant (1 to 169 residues) expressed in Escherichia coli/N-terminal His10-tagged wild-type recombinant human SOS1 catalytic domain (564 to 1049 residues) expressed in Escherichia coli by HTRF analysis
Outline: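 HTRF equilibrium-binding read-out of KRASG12C_C118S with SOS1cat, detected by fluorescently labelled antibodies including a terbium donor. Signal normalized with DMSO control as 100% and no-SOS1cat wells as 0%. Data are mean ± SD, n = 4.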

[3] = biological target: T1, Son of sevenless homolog 1 (Homo sapiens); experiment: Binding affinity to N-terminal His10-tagged wild-type recombinant human SOS1 catalytic domain (564 to 1049 residues) expressed in Escherichia coli at 200 uM by STD-NMR analysis
Homo sapiens [4] = species: Homo sapiens; experiment: as §1, with “coli/Series S C1 sensor chip-immobilized biotinylated N-terminal” for “coli/N-terminal”, “coli at 100 to 500 uM measured for 360 secs” for “coli”, “SPR” for “HTRF”; details: dose 100-500 µM, time 360.0 sec
Outline: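 SOS1cat is immobilized on the chip, and 250 nM KRASG12C_C118S is flowed over with or without test compound. Compound alone at 100, 250 and 500 µM is also injected to gauge unspecific binding to SOS1cat. Buffer injection serves as the blank.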

[5] = tested on: GTPase KRas (Homo sapiens), P01116 [G12C]; experiment: Binding affinity to N-terminal GST-tagged recombinant human KRAS G12C mutant (1 to 169 residues) expressed in Escherichia coli at 200 uM by STD-NMR analysis
Homo sapiens [6] = species: Homo sapiens; experiment: Stabilization of N-terminal His10-tagged 15N-labeled recombinant human KRAS G12C/C118S mutant (1 to 169 residues) expressed in Escherichia coli/N-terminal His10-tagged wild-type recombinant human SOS1 catalytic domain (564 to 1049 residues) expressed in Escherichia coli at 1 mM incubated for 30 mins by 2D-NMR analysis
[7] = tested on: SOS1-KRAS (Homo sapiens), Q07889+P01116 [G12C]; experiment: Binding affinity to N-terminal GST-tagged recombinant human KRAS G12C mutant (1 to 169 residues) expressed in Escherichia coli/N-terminal His10-tagged wild-type recombinant human SOS1 catalytic domain (564 to 1049 residues) expressed in Escherichia coli at 200 uM by STD-NMR analysis

Row | Activity [1] [%] | Activity (Homo sapiens [2]) | Activity [3] | Activity (Homo sapiens [4]) | Activity [5] | Activity (Homo sapiens [6]) | Activity [7] | Structure (SMILES)
1 | 50 |  |  |  |  |  |  | C=CC(=O)N1CC(N2CCN(C(=O)CNc3cc(C4(C)CC4)c(Cl)cc3O)CC2)C1
2 |  | Active | inactive | Active | inactive | Active | Active | NCc1nn(-c2ccccc2)c2c1CCC2
